Measurements from ChEMBL document CHEMBL5108061, “Lectin-Targeted Prodrugs Activated by Pseudomonas aeruginosa for Self-Destructive Antibiotic Release” (J Med Chem, 2022).
pIC50: −log10 of the molar value. Values after ≈ are worked out from the molar mass of the structure shown.

Key:
[1] = target: Fucose-binding lectin PA-IIL (Pseudomonas aeruginosa (strain ATCC 15692 / DSM 22644 / CIP 104116 / JCM14847 / LMG 12228 / 1C / PRS 101 / PAO1), UniProt Q9HYN5); assay: Competitive binding affinity to recombinant Pseudomonas aeruginosa PAO1 LecB expressed in Escherichia coli BL21(DE3) incubated for 4 to 8 hrs by fluorescent polarization assay
Chain of Fucose-binding lectin PA-IIL (Q9HYN5 whole entry): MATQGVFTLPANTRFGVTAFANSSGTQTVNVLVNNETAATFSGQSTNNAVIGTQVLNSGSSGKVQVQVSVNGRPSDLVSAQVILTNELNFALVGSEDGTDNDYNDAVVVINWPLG

[2] = target: Elastase (Pseudomonas aeruginosa (strain ATCC 15692 / PAO1 / 1C / PRS 101 / LMG12228), UniProt P14756); assay: Prodrug activation assessed as LasB-mediated drug release in Pseudomonas aeruginosa PA14 cell supernatant in presence of human blood plasma and measured for 3 hrs by HPLC-MS analysis; assay type: cell-free
Chain of Elastase (P14756 whole entry): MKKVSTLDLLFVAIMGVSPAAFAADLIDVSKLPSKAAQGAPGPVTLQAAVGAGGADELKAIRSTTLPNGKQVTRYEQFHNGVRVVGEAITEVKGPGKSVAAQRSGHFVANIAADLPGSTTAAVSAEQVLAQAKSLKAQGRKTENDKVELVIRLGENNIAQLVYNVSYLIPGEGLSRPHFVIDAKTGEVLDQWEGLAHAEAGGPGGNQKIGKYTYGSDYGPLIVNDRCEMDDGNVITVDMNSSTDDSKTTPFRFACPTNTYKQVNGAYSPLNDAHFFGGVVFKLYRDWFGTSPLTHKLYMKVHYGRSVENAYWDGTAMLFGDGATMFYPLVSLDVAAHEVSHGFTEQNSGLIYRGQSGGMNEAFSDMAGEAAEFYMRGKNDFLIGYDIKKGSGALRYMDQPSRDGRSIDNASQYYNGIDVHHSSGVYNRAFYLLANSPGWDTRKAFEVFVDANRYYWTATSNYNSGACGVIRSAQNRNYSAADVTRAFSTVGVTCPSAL

[3] = Stability of compound in human blood plasma spiked with Pseudomonas aeruginosa PA14 matrix assessed as hydrolysis of prodrug and measured upto 3 hrs by HPLC-MS/MS analysis; assay type: ADME, cell-free
[4] = test system: Pseudomonas aeruginosa; assay: (§1) Antibacterial activity against Pseudomonas aeruginosa PA14 assessed inhibition of bacterial growth preincubated for 10 mins in PBS buffer followed by overnight grown bacterial culture addition incubated for 18 to 20 hrs by broth microdilution method; assay type: functional
How it was run: (§2)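 Prodrug serial dilutions in PBS/20% DMSO (1 mM to 1.9 μM) were diluted about 1:20 into matrix. Matrices: plasma 5 mL + PA14 LB-culture sterile filtrate 1 mL + PBS 4 mL; filtrate 1 mL + PBS 9 mL; PBS alone; plasma 5 mL + LB 1 mL + PBS 4 mL. Preincubation was 3 h at 37 °C, or <10 min at room temperature.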

[5] = test system: Pseudomonas aeruginosa; assay: (§3) Antibacterial activity against Pseudomonas aeruginosa PA14 assessed inhibition of bacterial growth preincubated for 3 hrs in PBS buffer followed by overnight grown bacterial culture addition incubated for 18 to 20 hrs by broth microdilution method; assay type: functional; details: time 21-23 hrs; how it was run: as §2
[6] = test system: Pseudomonas aeruginosa; assay: as §1, with “mins in matrix containing human blood plasma spiked with Pseudomonas aeruginosa cell culture supernatant” for “mins”; assay type: functional; how it was run: as §2
[7] = test system: Pseudomonas aeruginosa; assay: (§4) Antibacterial activity against Pseudomonas aeruginosa PA14 assessed inhibition of bacterial growth preincubated for 3 hrs in matrix containing 50% human blood plasma and 10% Pseudomonas aeruginosa cell culture supernatant in PBS followed by overnight grown bacterial culture addition incubated for 18 to 20 hrs by broth microdilution method; assay type: functional; details: time 21-23 hrs; how it was run: as §2
[8] = test system: Pseudomonas aeruginosa; assay: as §4, with “containing” for “containing 50%”, “spiked with” for “and 10%”, “PBS buffer” for “PBS”; assay type: functional; how it was run: as §2
[9] = test system: Pseudomonas aeruginosa; assay: as §3, with “3 hrs in matrix containing Pseudomonas aeruginosa cell culture supernatant in PBS” for “3 hrs in PBS”; assay type: functional; details: time 21-23 hrs; how it was run: as §2
[10] = test system: Pseudomonas aeruginosa; assay: (§5) Antibacterial activity against Pseudomonas aeruginosa PA14 assessed inhibition of bacterial growth preincubated for 10 mins in matrix containing human blood plasma spiked with fresh LB medium in PBS followed by overnight grown bacterial culture addition incubated for 18 to 20 hrs by broth microdilution method; assay type: functional; how it was run: as §2
[11] = test system: Pseudomonas aeruginosa; assay: as §5, with “3 hrs” for “10 mins”; assay type: functional; details: time 21-23 hrs; how it was run: as §2
[12] = test system: Pseudomonas aeruginosa; assay: Antibacterial activity against Pseudomonas aeruginosa PA14 assessed inhibition of bacterial growth incubated for 18 to 20 hrs by broth microdilution method; assay type: functional; details: time 18-20 hrs
How it was run: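 Broth microdilution per EUCAST in Müller-Hinton broth II, no matrix preincubation. […] Inoculum from overnight LB-agar colonies adjusted to OD600 0.08–0.13, diluted 1:100, final 5 × 10^5 cfu/mL.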

[13] = Metabolic stability in mouse liver microsomes assessed as half life at 100 uM preincubated for 5 mins followed by NADPH addition and measured upto 60 mins by HPLC-MS/MS analysis; assay type: ADME, Microsome; details: time 65 min
How it was run: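 Thawed mouse liver microsomes (20 mg/mL stock) were pre-incubated with compound (100 μM stock) in 100 mM phosphate buffer for 5 min at 37 °C. Reactions were started with NADPH (20 mM stock) and run in triplicate at 37 °C with shaking. Samples taken at 0, 5, 15, 30 and 60 min were quenched with acetonitrile and analysed by HPLC-MS/MS. Peak areas were normalised to 0 min, and half-life came from linear regression.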

[14] = Metabolic stability in mouse liver microsomes assessed as intrinsic clearance measured per mg protein at 100 uM preincubated for 5 mins followed by NADPH addition and measured upto 60 mins by HPLC-MS/MS analysis; assay type: ADME, Microsome; details: time 65 min, read-out: CLH
How it was run: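 Mouse liver microsomes (5 μL of 20 mg/mL) were mixed with 2 μL of 100 μM compound in 100 mM phosphate buffer and warmed 5 min at 37 °C. NADPH (10 μL of 20 mM) started the reaction, run in triplicate at 150 rpm. Samples were quenched with acetonitrile at 0–60 min and read by HPLC-MS/MS. Half-life came from linear regression of the 0-min-normalized areas, and CLint was derived from it.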

[15] = Stability in mouse plasma assessed as half life at 1 uM and measured upto 240 mins by HPLC-MS/MS analysis; assay type: ADME, cell-free; details: 4 h
How it was run: (§6)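 Compound at 1 μM final in prewarmed mouse or human plasma (pH 7.4), 37 °C, sampled at 0–240 min; extracted with acetonitrile containing caffeine internal standard; HPLC-MS/MS, peak area normalized to internal standard and time 0; procaine and procainamide controls; ≥3 independent repeats.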

[16] = Stability in human plasma assessed as half life at 1 uM and measured upto 240 mins by HPLC-MS/MS analysis; assay type: ADME, cell-free; details: 4 h; how it was run: as §6
[17] = Drug uptake in human A549 cells assessed as intracellular accumulation at 10 ug/ml incubated for 15 to 60 mins by HPLC-MS/MS analysis; assay type: ADME, cell-based; details: time 15-60 min, dose 10 µg/ml
How it was run: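 A549 cells grown to 95% confluence in DMEM/10% FCS, exposed to 10 μg/mL compound for 15, 30 and 60 min at 37 °C; washed twice with PBS, lysed in MeOH; medium, washes and extracts extracted with MeOH containing caffeine internal standard and quantified by HPLC-MS/MS against calibration/QC samples; technical duplicates, two biological replicates.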

[18] = Protein binding in CD-1 mouse plasma at 1 uM incubated for incubated for 2 hrs by HPLC-MS/MS analysis; assay type: ADME, cell-free
How it was run: (§7)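 Rapid equilibrium dialysis; compound at 1 μM final in pooled CD-1 mouse plasma or pooled mixed-gender human plasma, dialysed against buffer; naproxen as high-binding control.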

[19] = Protein binding in human plasma at 1 uM incubated for incubated for 2 hrs by HPLC-MS/MS analysis; assay type: ADME, cell-free; how it was run: as §7
[20] = test system: A549; assay: Cytotoxicity against human A549 cells assessed as reduction in cell viability incubated for 24 hrs by MTT assay
[21] = target: T1, PA-I galactophilic lectin (Pseudomonas aeruginosa (strain ATCC 15692 / PAO1 / 1C / PRS 101 / LMG12228), UniProt Q05097); assay: Competitive binding affinity to recombinant Pseudomonas aeruginosa LecA expressed in Escherichia coli BL21(DE3) incubated for 30 to 60 mins by fluorescent polarization assay
T1 sequence (Q05097 whole entry): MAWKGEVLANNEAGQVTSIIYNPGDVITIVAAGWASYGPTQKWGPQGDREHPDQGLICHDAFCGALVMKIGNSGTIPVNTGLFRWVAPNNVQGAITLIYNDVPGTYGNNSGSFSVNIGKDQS
How it was run: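 Recombinant LecA (E. coli BL21(DE3), galactosyl-sepharose purified) at 40 μM with 20 nM fluorescein-galactoside reporter in TBS/Ca pH 7.4; compounds serially diluted with 30% DMSO co-solvent, technical triplicates; 30–60 min at 22 °C; fluorescence polarization (ex 485/em 535); four-parameter fit with plateaus fixed by pNP-β-D-Gal control; ≥3 independent experiments.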

Compound | pIC50 [1] | Drug metabolism [2] | Stability [3] | MIC [4] [µM] | MIC [5] [µM] | MIC [6] [µM] | MIC [7] [µM] | MIC [8] [µM] | MIC [9] [µM] | MIC [10] [µM] | MIC [11] [µM] | MIC [12] [µM] | t1/2 [15] [h] | t1/2 [16] [h] | Drug uptake [17] [ng/mL] | PPB [18] [%] | PPB [19] [%] | pIC50 [20] | pIC50 [21] | further results
CC(C)C[C@H](NC(=O)CNC(=O)[C@H](C)NC(=O)c1ccc(S(=O)(=O)NC[C@H]2O[C@@H](C)[C@@H](O)[C@@H](O)[C@@H]2O)cc1)C(=O)N[C@@H](C)C(=O)NC[C@@H]1CCN(c2cc3c(cc2F)c(=O)c(C(=O)O)cn3C2CC2)C1 | 5.37 | Metabolite_Detected | Stable | > 25 | > 25 | 3.13 (≈ 3.13 µg/mL) | 1.56 (≈ 1.56 µg/mL) | 3.13 (≈ 3.13 µg/mL) | 1.56 (≈ 1.56 µg/mL) | ≥ 25 | 12.5 (≈ 12.5 µg/mL) |  |  |  |  |  |  |  |  | 
O=C(O)c1cn(C2CC2)c2cc(N3CCNCC3)c(F)cc2c1=O [CIPROFLOXACIN] |  |  |  | 0.125 (≈ 0.0414 µg/mL) | 0.125 (≈ 0.0414 µg/mL) | 0.25 (≈ 0.0828 µg/mL) | 0.156 (≈ 0.0517 µg/mL) |  |  | 0.156 (≈ 0.0517 µg/mL) | 0.156 (≈ 0.0517 µg/mL) | 0.125 (≈ 0.0414 µg/mL) |  |  |  |  |  |  |  | 
Cl.N[C@H]1CCN(c2cc3c(cc2F)c(=O)c(C(=O)O)cn3C2CC2)C1 |  |  |  |  |  |  |  |  |  |  |  | 0.027 | > 4 | 2.25 | 2000 |  |  |  |  | half-life at 100 µM [13]: > 1 h; microsomal CLint at 100 µM [14]: < 23 µL/min/mg
CC(C)C[C@H](NC(=O)CNC(=O)[C@H](C)NC(=O)c1ccc(S(=O)(=O)NC[C@H]2O[C@@H](C)[C@@H](O)[C@@H](O)[C@@H]2O)cc1)C(=O)N[C@@H](C)C(=O)N[C@H]1CCN(c2cc3c(cc2F)c(=O)c(C(=O)O)cn3C2CC2)C1 | 5.44 | Metabolite_Detected | Stable | > 25 | > 25 | 0.78 (≈ 0.77 µg/mL) | 0.1 (≈ 0.0987 µg/mL) | 1.56 (≈ 1.54 µg/mL) | 0.39 (≈ 0.385 µg/mL) | ≥ 25 | 0.78 (≈ 0.77 µg/mL) |  | 1.23 | 2.25 | 55 | 30.1 | 51.1 | < 4.30 |  | 
CC(C)C[C@H](NC(=O)CNC(=O)[C@H](C)NC(=O)c1ccc(S[C@@H]2O[C@H](CO)[C@H](O)[C@H](O)[C@H]2O)cc1)C(=O)N[C@@H](C)C(=O)N1CCN(c2cc3c(cc2F)c(=O)c(C(=O)O)cn3C2CC2)CC1 |  | Metabolite_Notdetected | Stable | > 25 | > 25 | ≥ 25 | ≥ 25 | ≥ 25 | ≥ 25 | > 25 | ≥ 25 |  |  |  |  |  |  |  | 4.50 | 
CC(C)C[C@H](NC(=O)CNC(=O)[C@H](C)NC(=O)c1ccc(S[C@@H]2O[C@H](CO)[C@H](O)[C@H](O)[C@H]2O)cc1)C(=O)N[C@@H](C)C(=O)N[C@H]1CCN(c2cc3c(cc2F)c(=O)c(C(=O)O)cn3C2CC2)C1 |  | Metabolite_Detected | Stable | > 25 | > 25 | 0.195 (≈ 0.184 µg/mL) | 0.1 (≈ 0.0942 µg/mL) | 0.78 (≈ 0.735 µg/mL) | 0.195 (≈ 0.184 µg/mL) | ≥ 25 | 0.78 (≈ 0.735 µg/mL) |  | > 4 | > 4 |  | 74 | 97.2 | 4.66 | 4.53 | 
